Screens (PubChem BioAssay)
In the library only some 2.9% were active in any assay of this set; here they are far more common.
M1 ag parental – counter-screen for M1 agonists: effect in parental CHO-K1 cells; Fluo-8 calcium fluorescence; scaled to maximal ATP response, vehicle zero; 360,000 tested, 0.48% active; activation, % at 3 µM; in the data active = activation above about 15%;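 also: untransfected CHO-K1 host cells lacking M1 receptor as counterscreen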
OX1R antag-1 – OX1R (HCRTR1) antagonists, primary screen, fluorescence, CHO/OX1R cells, Fluo-8 calcium, orexin A | Orexin/Hypocretin receptor type 1 (Homo sapiens), O43613 | inhibition, % at 5 µM | Fluo-8 calcium fluorescence | 330,000 tested, 0.43% active;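 active = inhibition above its plate's threshold, mean inhibition of all tested compounds on the plate plus 3 SD, cut at about 37% in these data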;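 also: 0% = orexin A challenge wells and 100% = SB-334867-A antagonist wells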
Target sequence (O43613 whole entry, looked up): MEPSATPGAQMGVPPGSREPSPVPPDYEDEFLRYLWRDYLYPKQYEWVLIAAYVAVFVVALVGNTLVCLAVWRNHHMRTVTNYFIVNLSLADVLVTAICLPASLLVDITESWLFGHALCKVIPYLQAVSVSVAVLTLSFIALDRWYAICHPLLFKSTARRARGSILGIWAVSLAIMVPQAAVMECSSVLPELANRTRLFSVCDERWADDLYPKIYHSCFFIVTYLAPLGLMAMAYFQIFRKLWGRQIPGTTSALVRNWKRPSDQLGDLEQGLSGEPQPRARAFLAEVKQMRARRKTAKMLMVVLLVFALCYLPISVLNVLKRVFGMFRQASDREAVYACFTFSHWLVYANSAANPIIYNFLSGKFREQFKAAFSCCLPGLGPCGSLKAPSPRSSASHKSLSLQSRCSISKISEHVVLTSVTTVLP
OX1R antag-2 – antagonists of human orexin 1 receptor (OX1R); OX1R-expressing cells, FRET antagonist read-out; Orexin/Hypocretin receptor type 1 (Homo sapiens), O43613; 330,000 tested, 1.8% active; inhibition, % at 6.6 µM; in the data active = inhibition mostly above about 38%, no sharp cut-off; inactive = mostly below about 40%;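 also: 0% = agonist challenge alone and 100% = reference antagonist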
CHO-K1 Ca antag – M1 antagonist counterscreen hit in parental CHO-K1 cells; ATP-induced calcium, Fluo-8 fluorescence; inhibition, % at 3 µM; AID 602250; 360,000 tested, 0.6% active;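 active = inhibition above a per-plate cutoff, the plate's mean sample inhibition plus 3 SD, cut at about 24% in these data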;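 also: 0% = DMSO plus EC80 ATP and 100% = DMSO alone without ATP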
M1 PAM parental – nonselective calcium activators in parental CHO-K1 cells, primary screen, counter-screen for M1 PAM project, cell-based, Fluo-8 calcium fluorescence, full deck, 1536-well. ATP EC20; 0% at ATP EC20, 100% at ATP max. activation, % at 3 µM. 360,000 tested, 0.02% active. AID 602247, 2012;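 active = activation above the run cutoff, the mean activation of all test compounds plus 3 SD, cut at about 40% in these data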;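 also: peak over basal fluorescence ratio in a 140 s read after ATP addition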
CHO parental Ca – ATP-evoked calcium signal inhibitors, parental CHO, primary screen, counter-screen for OX1R antagonist project, cell-based, fluorescence, Fluo-8 calcium dye. parental CHO-K1, ATP-induced calcium, Fluo-8 fluorescence. inhibition, % at 5.6 µM. 330,000 tested, 0.63% active;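 active = inhibition above that plate's mean sample inhibition plus 3 SD, cut at about 26% in these data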;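 also: 0% = ATP-challenged DMSO wells and 100% = DMSO wells without ATP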
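Material: Parental CHO cells | Reagent: ATP | Compound dosing: Single nominal dose of 5.6 µM per compound | Detection: Intracellular calcium via Fluo-8 no-wash fluorescent dye | Read-out: % inhibition of ATP-induced calcium mobilization | Benchmarks: Low control ATP plus DMSO, high control DMSO only | Replicates: Singlicate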
* marks the source's active call; other numbers are inactive results.

CCN(CC)C(=O)c1ccc(NC(=O)c2ccc(-n3cncn3)c([N+](=O)[O-])c2)cc1 was read as M1 ag parental 0, OX1R antag-1 -15, OX1R antag-2 64*, CHO-K1 Ca antag 18, M1 PAM parental -1 and CHO parental Ca -5.
CCOc1ccccc1CN1CCCC(C(=O)c2cc(F)ccc2F)C1 (centres undefined) was read as M1 ag parental 0, OX1R antag-1 -27, OX1R antag-2 14, CHO-K1 Ca antag 7, M1 PAM parental -10 and CHO parental Ca -20.
O=C(O)CC1OCC=C2CN3CCC45C6=CC(=O)C(=O)C([N+](=O)[O-])=C6NC4C1C2CC35 (centres undefined) was read as M1 ag parental 0, OX1R antag-1 -17, OX1R antag-2 38*, CHO-K1 Ca antag -6, M1 PAM parental 2 and CHO parental Ca 6.
`OCc1cnc[nH]1` gave M1 ag parental 0, OX1R antag-1 -6, OX1R antag-2 10, CHO-K1 Ca antag 36*, M1 PAM parental -7 and CHO parental Ca 2.
Cc1ccc(C(=O)NC(O)C(Cl)(Cl)Cl)cc1 (centres undefined) was read as M1 ag parental 1, OX1R antag-1 -12, OX1R antag-2 10, CHO-K1 Ca antag 0, M1 PAM parental 20 and CHO parental Ca -4.
O=C(N/N=C\C1C(=O)NC(=S)N(c2ccccc2)C1=O)c1ccc(O)cc1 (centres undefined) was read as M1 ag parental 0, OX1R antag-1 8, OX1R antag-2 46*, CHO-K1 Ca antag 5, M1 PAM parental -5 and CHO parental Ca -7.
Oc1ccccc1-[n+]1c(-c2ccccc2)cc(-c2ccccc2)cc1-c1ccccc1 was read as M1 ag parental 0, OX1R antag-1 -23, OX1R antag-2 9, CHO-K1 Ca antag -7, M1 PAM parental 6 and CHO parental Ca -8.
`O=S(=O)(c1ccc(Cl)cc1)N1Cc2ccccc2-n2nncc2C1` gave M1 ag parental 1, CHO-K1 Ca antag 11 and M1 PAM parental -9.
Screening O=[N+]([O-])c1cc(Cl)c(Cl)cc1Cl returned M1 ag parental 0, OX1R antag-1 -5, OX1R antag-2 2, CHO-K1 Ca antag -17, M1 PAM parental 3 and CHO parental Ca -6.
`CNc1ccc2oc(C[C@H]3O[C@@]4(CC[C@H]3C)O[C@H]([C@H](C)C(=O)c3ccc[nH]3)[C@H](C)C[C@H]4C)nc2c1C(=O)O` gave M1 ag parental 33*, OX1R antag-1 67*, OX1R antag-2 20, CHO-K1 Ca antag 49*, M1 PAM parental -5 and CHO parental Ca 59*.
Screening COc1ccc(-[n+]2c(-c3ccccc3)cc(-c3ccc(C)cc3)cc2-c2ccccc2)cc1 returned M1 ag parental 13, OX1R antag-1 18, OX1R antag-2 27, CHO-K1 Ca antag 14, M1 PAM parental 2 and CHO parental Ca 45*.
O=P(Nc1ccccc1)(Nc1ccccc1)Oc1cccc(Cl)c1 was read as M1 ag parental 41*, OX1R antag-1 2, OX1R antag-2 1, CHO-K1 Ca antag 3, M1 PAM parental 5 and CHO parental Ca -16.
`CC(C)OP(=O)(Oc1ccc(C(O)C(Cl)(Cl)Cl)cc1)OC(C)C` (centres undefined) gave M1 ag parental 4, OX1R antag-1 0, OX1R antag-2 59*, CHO-K1 Ca antag -6, M1 PAM parental 3 and CHO parental Ca -13.
O=C(Nc1ccccc1)N1CCC2(CC1)OCCO2 was read as M1 ag parental 0, OX1R antag-1 4, OX1R antag-2 21, CHO-K1 Ca antag 0, M1 PAM parental 21 and CHO parental Ca 8.
CCOc1ccc(-n2c(O)c(N=Nc3ccc([N+](=O)[O-])cc3)c(=O)[nH]c2=O)cc1 was read as M1 ag parental 1, OX1R antag-1 -34, OX1R antag-2 76*, CHO-K1 Ca antag -14, M1 PAM parental 14 and CHO parental Ca -12.
For O=C1c2cccc3cccc(c23)C(=O)N1/N=C/c1c(O)n(-c2ccccc2)c(=O)[nH]c1=O the results were M1 ag parental 0, OX1R antag-1 -8, OX1R antag-2 61*, CHO-K1 Ca antag -5, M1 PAM parental 2 and CHO parental Ca -7.
Screening OCCN(CC#CC(O)(c1ccccc1)C1CCCC1)CCO (centres undefined) returned M1 ag parental 0, OX1R antag-1 -2, OX1R antag-2 12, CHO-K1 Ca antag -5, M1 PAM parental 13 and CHO parental Ca -2.
Screening Cc1ccccc1-[n+]1c(-c2ccccc2)cc(-c2ccccc2)cc1-c1ccccc1 returned M1 ag parental 5, OX1R antag-1 15, OX1R antag-2 45, CHO-K1 Ca antag 6, M1 PAM parental -3 and CHO parental Ca 54*.
CCNCCNc1ccc([N+](=O)[O-])c2cccnc12 was read as M1 ag parental 1, OX1R antag-1 -16, OX1R antag-2 42*, CHO-K1 Ca antag -11, M1 PAM parental 24 and CHO parental Ca -15.
Screening O=C1NC(=O)C2(CCCc3ccc(N(CCCl)CCCl)cc32)N1 (centres undefined) returned M1 ag parental 1, CHO-K1 Ca antag -7 and M1 PAM parental 3.
Screening COC(=O)C1=C(c2ccc(OC(F)(F)F)cc2)C[C@@H]2CC[C@H]1N2C(=O)NC(C)C returned M1 ag parental 0, OX1R antag-1 -21, OX1R antag-2 5, CHO-K1 Ca antag -8, M1 PAM parental 12 and CHO parental Ca 5.
`Oc1cccc(/C=N/NP(=S)(c2ccccc2)c2ccccc2)c1` gave M1 ag parental 0, OX1R antag-1 -13, OX1R antag-2 4, CHO-K1 Ca antag 25*, M1 PAM parental -8 and CHO parental Ca 1.
Screening O=C1NCN(c2ccccc2)C12CCNCC2 returned M1 ag parental 1, OX1R antag-1 -22, OX1R antag-2 -1, CHO-K1 Ca antag -20, M1 PAM parental 17 and CHO parental Ca -2.
Cc1c(N=Nc2c(O)n(-c3ccc(Br)cc3)c(=O)[nH]c2=O)c(=O)n(-c2ccccc2)n1C was read as M1 ag parental 0, OX1R antag-1 -16, OX1R antag-2 66*, CHO-K1 Ca antag 0, M1 PAM parental -14 and CHO parental Ca -2.
COC(=O)CCCNC(=O)CN1CC(c2ccccc2)CC1=O (centres undefined) was read as M1 ag parental 0, OX1R antag-1 -10, OX1R antag-2 12, CHO-K1 Ca antag -1, M1 PAM parental -3 and CHO parental Ca -12.
